Laboratory results: ChEMBL document CHEMBL2021892, “Rational design, synthesis and anti-proliferative properties of new CB2 selective cannabinoid receptor ligands: an investigation of the 1,8-naphthyridin-2(1H)-one scaffold” (Eur J Med Chem, 2012)
Activity calls are given as the source filed them. The rule behind the calls is not given here.

What was measured:
DU-145 [1] = test: Antiproliferative activity against human DU145 cells at 0.3 uM after 24 hrs by SRB assay in presence of CB2 receptor antagonist SR144528; format: functional, cell-based
How it was run: (§1)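 DU-145 cells seeded at 10,000 per well, exposed 24 h to CB2 ligands, with or without SR144528 (3 µM). Line 2 covers 0.1 to 1 µM; lines 3 and 4 use 0.3 µM. Proliferation read as O.D. by sulforhodamine B. Three independent experiments; two-tailed t-test against vehicle and against ligand plus SR144528.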

[2] = Antiproliferative activity against myelin basic protein-activated human lymphocytes at 0.3 uM; format: cell-based; conditions: lymphocyte
DU-145 [3] = test: Down-regulation of CB2 receptor protein level in human DU145 cells at 0.3 uM after 24 hrs by immunoblot analysis; format: functional, cell-based
How it was run: (§2)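 DU-145 cells incubated 24 h with ligand at 0.3 µM, with or without SR144528 at 3 µM. Cells washed in PBS, lysed at pH 7.5 in HEPES/NaCl/EDTA/NaF/vanadate/Triton buffer, and centrifuged at 12,000 g, 4 °C. 40 µg protein run on 12% SDS-PAGE and transferred to nitrocellulose. Blots probed overnight with anti-CB2, detected by HRP anti-rabbit and ECL, normalized to actin.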

Cannabinoid receptor 1 = Cannabinoid receptor 1 (Homo sapiens, UniProt P21554); test: Displacement of [3H]CP55940 from recombinant human CB1 receptor expressed in human HEK293 cell membrane after 90 mins; format: cell membranes
How it was run: (§3)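 Membranes of HEK-293 cells transfected with human recombinant CB1R (Bmax 2.5 pmol/mg protein) or CB2R (Bmax 4.7 pmol/mg protein). Test compound at increasing concentrations displaced [3H]CP55,940 over 90 min at 30 °C. Ki obtained from IC50 by Cheng–Prusoff. Means of at least three experiments run in duplicate.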

Cannabinoid receptor 2 = Cannabinoid receptor 2 (Homo sapiens, UniProt P34972); test: Displacement of [3H]CP55940 from recombinant human CB2 receptor expressed in human HEK293 cell membrane after 90 mins; format: cell membranes; how it was run: as §3
HEK293 = test: Selectivity index, ratio of Ki for recombinant human CB1 receptor expressed in human HEK293 cell membrane to recombinant human CB2 receptor expressed in human HEK293 cell membrane; format: cell-based
How it was run: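 Selectivity index is Ki(CB1)/Ki(CB2). Both Ki values come from [3H]CP55,940 displacement over 90 min at 30 °C, using membranes of HEK-293 cells expressing human recombinant CB1R or CB2R, with Cheng–Prusoff conversion.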

[4] = Solubility of the compound in DMSO/water solution; format: physicochemical
MCF7 = test: Antiproliferative activity against human MCF7 cells at 1 uM after 4 days by XTT assay; format: functional; conditions: MCF7, 96 h
How it was run: (§4)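 Cells kept at 37 °C, 5% CO2; seeded at 3 × 10³ cells per well, treated 3 h later with vehicle or ligand (1 µM in the four-day panel), medium and ligand renewed every two days for four days. Proliferation read by XTT staining; vehicle-treated O.D. taken as 100%. Two-tailed t-test versus vehicle.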

DU-145 [5] = test: Antiproliferative activity against human DU145 cells at 1 uM after 4 days by XTT assay; format: functional; conditions: DU-145, 96 h; how it was run: as §4
[6] = Antiproliferative activity against human WS1 cells at 1 uM after 4 days by XTT assay; format: cell-based; conditions: for Activity: ws1, 96 h, 1 µM; how it was run: as §4
DU-145 [7] = test: Antiproliferative activity against human DU145 cells at 0.1 to 1 uM after 24 hrs by SRB assay; format: functional, cell-based; how it was run: as §1
DU-145 [8] = test: Antiproliferative activity against human DU145 cells at 0.3 uM after 24 hrs by SRB assay; format: functional, cell-based; how it was run: as §1
DU-145 [9] = test: Down-regulation of CB2 receptor protein level in human DU145 cells at 0.3 uM after 24 hrs by immunoblot analysis in presence of CB2 receptor antagonist SR144528; format: functional, cell-based; how it was run: as §2
DU-145 [10] = test: Down-regulation of CB2 receptor protein level in human DU145 cells at 0.3 uM after 24 hrs by immunoblot analysis in presence of CB1 receptor antagonist SR141716; format: functional, cell-based
AGS = test: Antiproliferative activity against human AGS cells at 1 uM after 4 days by XTT assay; format: functional; conditions: 96 h; how it was run: as §4
T98G = test: Antiproliferative activity against human T98G cells at 1 uM after 4 days by XTT assay; format: functional; conditions: 96 h; how it was run: as §4

Sequence of Cannabinoid receptor 2 (P34972 whole entry): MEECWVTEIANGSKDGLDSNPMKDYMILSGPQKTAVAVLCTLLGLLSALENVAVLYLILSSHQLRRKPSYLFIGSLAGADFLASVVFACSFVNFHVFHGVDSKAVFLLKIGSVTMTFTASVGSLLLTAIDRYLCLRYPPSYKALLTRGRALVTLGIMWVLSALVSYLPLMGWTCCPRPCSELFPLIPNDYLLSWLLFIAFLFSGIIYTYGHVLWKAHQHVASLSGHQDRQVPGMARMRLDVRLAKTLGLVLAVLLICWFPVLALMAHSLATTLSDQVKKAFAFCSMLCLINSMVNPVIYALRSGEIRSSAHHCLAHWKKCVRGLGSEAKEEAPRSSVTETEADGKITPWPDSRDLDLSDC
Sequence of Cannabinoid receptor 1 (P21554 whole entry): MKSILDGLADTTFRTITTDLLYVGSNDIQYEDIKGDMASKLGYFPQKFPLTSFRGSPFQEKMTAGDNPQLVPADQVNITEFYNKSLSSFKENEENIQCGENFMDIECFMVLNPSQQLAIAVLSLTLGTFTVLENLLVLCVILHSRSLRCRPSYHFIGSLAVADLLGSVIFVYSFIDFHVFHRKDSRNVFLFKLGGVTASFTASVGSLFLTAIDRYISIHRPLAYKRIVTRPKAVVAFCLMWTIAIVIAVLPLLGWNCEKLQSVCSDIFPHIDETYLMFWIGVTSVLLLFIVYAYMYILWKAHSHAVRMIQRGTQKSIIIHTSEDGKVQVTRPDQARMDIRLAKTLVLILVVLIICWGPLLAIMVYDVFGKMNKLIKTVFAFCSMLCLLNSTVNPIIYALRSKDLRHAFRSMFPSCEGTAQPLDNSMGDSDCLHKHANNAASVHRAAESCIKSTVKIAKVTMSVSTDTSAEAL

| Compound | Ki (Cannabinoid receptor 1) [nM] | Ki (Cannabinoid receptor 2) [nM] | Ratio Ki (HEK293) | further results |
| --- | --- | --- | --- | --- |
| Cc1ccc(Cn2nc(C(=O)N[C@@H]3C(C)(C)[C@@H]4CC[C@@]3(C)C4)cc2-c2ccc(Cl)c(C)c2)cc1 | – | – | – | Activity (DU-145 [1]): inactive; Activity [2]: Non-toxic; Activity (DU-145 [3]): Active |
| O=C(NC1CCCCC1)c1c(O)c2cccnc2n(Cc2ccccc2)c1=O | 560 | 79 | 7.1 | – |
| CCCC(C)(C)c1ccc2c(c1)OC(C)(C)[C@@H]1CC=C(C)C[C@@H]21 | 117 | 1.82 | – | – |
| O=C(NC1CCCCC1)c1cc2ccccc2n(Cc2ccccc2)c1=O | 67 | 16 | 4.2 | – |
| O=C(NC1CCCCC1)c1cc2ccccc2nc1OCc1ccc(F)cc1 | 1200 | 130 | 9.2 | – |
| O=C(NC1CCCCC1)c1cccnc1OCc1ccc(F)cc1 | 1810 | 250 | 7.3 | – |
| O=C(NC1CCCCCC1)c1c(O)c2cccnc2n(Cc2ccc(F)cc2)c1=O | – | – | – | solubility [4]: Insoluble |
| O=C(NC1CCCCC1)c1cc2ccccc2n(CCN2CCOCC2)c1=O | 300 | 9 | 33 | – |
| O=C(NC1CCCCCC1)c1cccn(Cc2ccc(F)cc2)c1=O | 43 | 7.8 | 5.5 | inhibition at 1 µM (MCF7): 12%; inhibition at 1 µM (DU-145 [5]): 15%; Activity [6]: Non-toxic; inhibition (DU-145 [7]): Active; Activity (DU-145 [8]): Active; Activity (DU-145 [1]): inactive; Activity [2]: Non-toxic; Activity (DU-145 [3]): Active; Activity (DU-145 [9]): inactive; Activity (DU-145 [10]): Active |
| O=C(NC1CCCCCC1)c1cc2ccccc2n(Cc2ccc(F)cc2)c1=O | 11.6 | 0.25 | 48 | – |
| O=C(NC1CCCCCC1)c1cccnc1OCc1ccc(F)cc1 | 100 | 25 | 4 | – |
| O=C(NC1CCCCC1)c1cccn(Cc2ccccc2)c1=O | 800 | 200 | 4 | – |
| O=C(NC1CCCCCC1)c1cccn(CCN2CCOCC2)c1=O | 950 | 790 | 1.2 | – |
| O=C(NC1CCCCC1)c1c(O)c2cccnc2n(Cc2ccc(F)cc2)c1=O | – | – | – | solubility [4]: Insoluble |
| O=C(NC1CCCCCC1)c1c(O)c2cccnc2n(CCN2CCOCC2)c1=O | 234 | 1.8 | 130 | inhibition at 1 µM (MCF7): 26%; inhibition at 1 µM (AGS): 62%; inhibition at 1 µM (T98G): 15%; inhibition at 1 µM (DU-145 [5]): 33%; inhibition at 96 h, 1 µM ([6]; WS1 cells): 21%; inhibition (DU-145 [7]): Active; Activity (DU-145 [8]): Active; Activity (DU-145 [1]): inactive; Activity [2]: Non-toxic; Activity (DU-145 [3]): Active; Activity (DU-145 [9]): inactive; Activity (DU-145 [10]): Active |
| O=C(NC1CCCCC1)c1cccnc1OCc1ccccc1 | > 10000 | 916 | – | – |
| O=C(NC1CCCCC1)c1cccn(Cc2ccc(F)cc2)c1=O | 70 | 20 | 3.5 | – |
| O=C(NC1CCCCC1)c1c(O)c2cccnc2n(CCN2CCOCC2)c1=O | 64.6 | 2.4 | 26.6 | – |
| O=C(NC1CCCCC1)c1cc2ccccc2n(Cc2ccc(F)cc2)c1=O | 16.5 | 2.9 | 5.7 | – |
| O=C(NC1CCCCCC1)c1cc2ccccc2n(CCN2CCOCC2)c1=O | 206 | 2 | 103 | inhibition at 1 µM (DU-145 [5]): 11%; Activity [6]: Non-toxic; inhibition (DU-145 [7]): Active; Activity (DU-145 [8]): Active; Activity (DU-145 [1]): inactive; Activity [2]: Non-toxic; Activity (DU-145 [3]): Active; Activity (DU-145 [9]): inactive; Activity (DU-145 [10]): Active |
| O=C(NC1CCCCC1)c1cccn(CCN2CCOCC2)c1=O | > 10000 | 7900 | – | – |
